The values that follow come from ChEMBL document CHEMBL4414551, “Design, Synthesis, and Biological Evaluation of Substituted 4,6-Dihydrospiro[[1,2,3]triazolo[4,5-b]pyridine-7,3'-indoline]-2',5(3H)-dione Analogues as Potent NS4B Inhibitors for the Treatment of Dengue Virus Infection” (J Med Chem, 2019).

Broadly, the EC50 is the concentration giving half of the maximal effect. Broadly, the CC50 is the concentration that lowers cell viability or growth by half.

The structures appear in SMILES notation. Activity calls are given as the source filed them. The calls are words filed in the database; no cut-off is given here.

For one data set, the system named is dengue virus type 3. Description: Antiviral activity against Dengue virus 3 D3MY05-34640 infected in human HuH7 replicon cells expressing Renilla luciferase and neomycin-resistance genes assessed as reduction in viral replication incubated for 48 hrs by luciferase reporter replicon-based assay. The conditions noted are these: D3MY05-34640, Huh-7, 48 h. Type of data set: functional, organism-based. In outline:
(§1)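 Huh7 cells stably carrying a Renilla luciferase/neomycin-resistance replicon (DENV-1 WestPac, DENV-2 NGC, DENV-3 D3MY05-34640 or DENV-4 D4MY01-22713). Cells seeded at 10k per well and incubated overnight at 37 °C, 5% CO2. Then exposed to 2-fold serial compound dilutions for 48 h, in duplicate. Luciferase read with a live-cell substrate. EC50 from four-parameter logistic fit.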
For orientation: A replicon is a self-replicating genome or part of one, used to study replication in cells.

Data set [1] concerns dengue virus type 1. As to the kind of experiment: Antiviral activity against Dengue virus 1 WestPac infected in human HuH7 replicon cells expressing Renilla luciferase and neomycin-resistance genes assessed as reduction in viral replication up to 10 uM incubated for 48 hrs by luciferase reporter replicon-based assay. It is filed as functional, organism-based. In outline: as §1

Data set [2] is described as follows: Cytotoxicity in human HuH7 replicon cells infected with Dengue virus 2 NGC assessed as reduction in cell viability incubated for 48 hrs by Cell-titer-Glo reagent based assay. Further details: species or system Huh-7. The method in brief:
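Huh7 cells or Huh7 replicon cells plated, then held at 37 °C with 5% CO₂ overnight. Exposed to 2-fold serial compound dilutions for 48 h, in duplicate. Viability read with CellTiter-Glo and normalized to 0.45% DMSO wells set at 100%. CC50 from four-parameter logistic fit.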

The subject of data set [3] is dengue virus type 2. Description: Inhibition of NS4B in Dengue virus 2 NGC infected in human HuH7 replicon cells lysates at 10 ujM incubated for 48 hrs by SDS-PAGE based pull down assay. Type of data set: subcellular. Particulars: Lysate. In outline:
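Huh7 cells, 4×10⁶ per T-75, infected next day with DENV-2 NGC at MOI 2.0 with 10 µM biotinylated probe, or 0.25% DMSO, for 48 h at 37 °C. Lysis in 20 mM Tris-HCl pH 7.5, 100 mM NaCl, 0.5% DDM with protease inhibitors. Lysate spiked with compound to 100 µM final, then streptavidin magnetic beads at 4 °C overnight. Bead eluates resolved on 12% SDS-PAGE; NS4B detected by anti-NS4B monoclonal Western blot.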

Data set [4] relates to dengue virus type 2. As to the kind of experiment: Antiviral activity against Dengue virus 2 NGC infected in human HuH7 replicon cells expressing Renilla luciferase and neomycin-resistance genes assessed as reduction in viral replication incubated for 48 hrs by luciferase reporter replicon-based assay. It is filed as functional, organism-based. The conditions noted are these: Huh-7, 48 h. The method in brief: as §1

Data set [5] has as its system dengue virus type 4. Description: Antiviral activity against Dengue virus 4 D4MY01-22713 infected in human HuH7 replicon cells expressing Renilla luciferase and neomycin-resistance genes assessed as reduction in viral replication up to 10 uM incubated for 48 hrs by luciferase reporter replicon-based assay. Type of data set: functional, organism-based. In outline:
as §1

For data set [6], the system named is dengue virus type 1. Description: Antiviral activity against Dengue virus 1 WestPac infected in human HuH7 replicon cells expressing Renilla luciferase and neomycin-resistance genes assessed as reduction in viral replication incubated for 48 hrs by luciferase reporter replicon-based assay. It is filed as functional, organism-based. The conditions noted are these: Huh-7, 48 h. In outline:
as §1

Data set [7] has as its system dengue virus type 4. Description: Antiviral activity against Dengue virus 4 D4MY01-22713 infected in human HuH7 replicon cells expressing Renilla luciferase and neomycin-resistance genes assessed as reduction in viral replication incubated for 48 hrs by luciferase reporter replicon-based assay. Type of data set: functional, organism-based. Particulars: D4MY01-22713, Huh-7, 48 h. In outline: as §1

Consider `C[C@@H](c1ccc(Cl)cc1)n1nnc2c1NC(=O)C[C@]21C(=O)N(CCOC(=O)CCCCCCCNC(=O)CCCC[C@@H]2SC[C@@H]3NC(=O)N[C@@H]32)c2ccc(Cl)cc21`, for which the EC50 in the data set with dengue virus type 3 worked out at 16.7 nM; with dengue virus type 2 [4], 41.4 nM. Also, the result with dengue virus type 1 [1] and in the data set on dengue virus type 4 [5] was inactive. The half-maximal cytotoxic concentration (CC50) at 48 h in data set [2] is over 10000 nM. Besides, the inhibition entry in the data set on dengue virus type 2 [3] is “Active”.

As to `C[C@@H](c1ccc(Cl)cc1)n1nnc2c1NC(=O)C[C@]21C(=O)N(Cc2cccc(F)c2)c2ccc(Cl)cc21`, the 50% effective concentration (EC50) in the data set on dengue virus type 3 is 51 nM; with dengue virus type 2 [4], 290 nM; with dengue virus type 1 [6], 10000 nM; with dengue virus type 4 [7], over 5000 nM. Besides, the half-maximal cytotoxic concentration (CC50) at 48 h in data set [2] was over 10000 nM.

`C[C@@H](c1ccc(Cl)cc1)n1nnc2c1NC(=O)C[C@@]21C(=O)N(CCOC(=O)CCCCCCCNC(=O)CCCC[C@@H]2SC[C@@H]3NC(=O)N[C@@H]32)c2ccc(Cl)cc21`: the EC50 with dengue virus type 3 and in the data set on dengue virus type 2 [4] was over 5000 nM in each case. Besides, in data set [2], the CC50 at 48 h was over 10000 nM. For the same molecule, the inhibition result in the data set on dengue virus type 2 [3] was “inactive”.

`CCCCN1C(=O)[C@]2(CC(=O)Nc3c2nnn3[C@@H](C)c2ccc(Cl)cc2)c2cc(Cl)ccc21`: the EC50 in the data set with dengue virus type 3 was 18 nM; with dengue virus type 2 [4], 75 nM; in the data set with dengue virus type 1 [6] it was 1300 nM; with dengue virus type 4 [7] it was over 5000 nM. Also, the CC50 at 48 h in data set [2] was over 10000 nM.

For `C[C@@H](c1ccc(Cl)cc1)n1nnc2c1NC(=O)C[C@]21C(=O)N(CCN2CCN(C)CC2)c2ccc(Cl)cc21`, the EC50 in the data set on dengue virus type 3 is 30 nM; in the data set on dengue virus type 2 [4] it was 300 nM; with dengue virus type 1 [6] it was over 5000 nM; in the data set on dengue virus type 4 [7], over 5000 nM. Further, the CC50 at 48 h in data set [2] was over 10000 nM.

As for `COc1cccc(CN2C(=O)[C@]3(CC(=O)Nc4c3nnn4[C@@H](C)c3ccc(Cl)cc3)c3cc(Cl)ccc32)c1`, the concentration for a half-maximal effect (EC50) in the data set on dengue virus type 3 stood at 87 nM; with dengue virus type 2 [4], 830 nM; in the data set with dengue virus type 1 [6], 2600 nM; with dengue virus type 4 [7], 6200 nM. Further, the half-maximal cytotoxic concentration (CC50) at 48 h in data set [2] was over 10000 nM.

Turning to `C[C@@H](c1ccc(Cl)cc1)n1nnc2c1NC(=O)C[C@]21C(=O)N(Cc2ccccn2)c2ccc(Cl)cc21`, the concentration giving a half-maximal response (EC50) in the data set with dengue virus type 3 was 3 nM; with dengue virus type 2 [4], 20 nM; in the data set with dengue virus type 1 [6] it was over 5000 nM; in the data set on dengue virus type 4 [7], over 5000 nM. In addition, the half-maximal cytotoxic concentration (CC50) at 48 h in data set [2] is over 10000 nM.

Take `COCCCN1C(=O)C[C@]2(C(=O)Nc3ccc(Cl)cc32)c2nnn([C@@H](C)c3ccc(Cl)cc3)c21`: the EC50 was 910 nM with dengue virus type 3, 8700 nM with dengue virus type 2 [4], over 10000 nM in the data set on dengue virus type 1 [6] and over 10000 nM with dengue virus type 4 [7]. In addition, in data set [2], the 50% cytotoxic concentration (CC50) at 48 h was over 10000 nM.

Turning to `C[C@@H](c1ccc(Cl)cc1)n1nnc2c1NC(=O)C[C@]21C(=O)N(Cc2ccc(Cl)nc2)c2ccc(Cl)cc21`, the EC50 in the data set on dengue virus type 3 was 6 nM; with dengue virus type 2 [4], 78 nM; in the data set with dengue virus type 1 [6], over 5000 nM; in the data set on dengue virus type 4 [7], over 5000 nM. Moreover, the 50% cytotoxic concentration (CC50) at 48 h in data set [2] was over 10000 nM.

In the case of `CC(C)N1C(=O)[C@]2(CC(=O)Nc3c2nnn3[C@@H](C)c2ccc(Cl)cc2)c2cc(Cl)ccc21`, the concentration giving a half-maximal response (EC50) was 9 nM in the data set on dengue virus type 3, 23 nM in the data set on dengue virus type 2 [4], 5700 nM with dengue virus type 1 [6] and over 5000 nM in the data set with dengue virus type 4 [7]. Also, in data set [2], the 50% cytotoxic concentration (CC50) at 48 h was over 10000 nM.

Regarding `C[C@@H](c1ccc(Cl)cc1)n1nnc2c1NC(=O)C[C@]21C(=O)N(CCCN2CCCCC2)c2ccc(Cl)cc21`, the EC50 in the data set on dengue virus type 3 was 12 nM; with dengue virus type 2 [4], 130 nM; in the data set with dengue virus type 1 [6], over 5000 nM; in the data set with dengue virus type 4 [7] it was over 5000 nM. Also, in data set [2], the cytotoxic concentration (CC50) at 48 h was over 10000 nM.

Regarding `COC(=O)CN1C(=O)[C@]2(CC(=O)Nc3c2nnn3[C@@H](C)c2ccc(Cl)cc2)c2cc(Cl)ccc21`, the concentration for a half-maximal effect (EC50) in the data set with dengue virus type 3 is 11 nM; in the data set with dengue virus type 2 [4] it was 77 nM; in the data set with dengue virus type 1 [6] it was over 5000 nM; with dengue virus type 4 [7], over 5000 nM. Further, the half-maximal cytotoxic concentration (CC50) at 48 h in data set [2] is over 10000 nM.

In the case of `C[C@@H](c1ccc(Cl)cc1)n1nnc2c1NC(=O)C[C@]21C(=O)N(CCN2CCCC2)c2ccc(Cl)cc21`, the concentration giving a half-maximal response (EC50) was 6 nM in the data set with dengue virus type 3, 38 nM with dengue virus type 2 [4], over 5000 nM in the data set on dengue virus type 1 [6] and over 5000 nM in the data set with dengue virus type 4 [7]. Moreover, the half-maximal cytotoxic concentration (CC50) at 48 h in data set [2] was over 10000 nM.

For the molecule `CC(C)N1C(=O)C[C@]2(C(=O)Nc3ccc(Cl)cc32)c2nnn([C@@H](C)c3ccc(Cl)cc3)c21`, the half-maximal effective concentration (EC50) in the data set on dengue virus type 3 was determined as 310 nM; with dengue virus type 2 [4], 860 nM; with dengue virus type 1 [6] it was 2100 nM; with dengue virus type 4 [7], 4400 nM. In addition, the CC50 at 48 h in data set [2] is over 10000 nM.

As for `C[C@@H](c1ccc(Cl)cc1)n1nnc2c1NC(=O)C[C@]21C(=O)Nc2ccc(Cl)cc21`, the EC50 in the data set on dengue virus type 3 is 10 nM; with dengue virus type 2 [4] it was 39 nM; with dengue virus type 1 [6] it was over 5000 nM; with dengue virus type 4 [7] it was over 5000 nM. The cytotoxic concentration (CC50) at 48 h in data set [2] was over 10000 nM.

With `C[C@@H](c1ccc(Cl)cc1)n1nnc2c1NC(=O)C[C@]21C(=O)N(CCCCCCN(C)C)c2ccc(Cl)cc21`, the EC50 with dengue virus type 3 was 66 nM; in the data set on dengue virus type 2 [4], 900 nM; with dengue virus type 1 [6] it was 1500 nM; in the data set on dengue virus type 4 [7], over 5000 nM. In addition, the CC50 at 48 h in data set [2] is over 10000 nM.

In the case of `C[C@@H](c1ccc(Cl)cc1)n1nnc2c1NC(=O)C[C@]21C(=O)N(CCCN2CCOCC2)c2ccc(Cl)cc21`, the EC50 in the data set with dengue virus type 3 is 5 nM; in the data set with dengue virus type 2 [4], 76 nM; in the data set on dengue virus type 1 [6] it was over 5000 nM; with dengue virus type 4 [7], over 5000 nM. Further, the CC50 at 48 h in data set [2] was over 10000 nM.
